Experimental data taken from ChEMBL document CHEMBL1122955, “Synthesis and dihydropteridine reductase inhibitory effects of potential metabolites of the neurotoxin 1-methyl-4-phenyl-1,2,3,6-tetrahydropyridine” (J Med Chem, 1985).

Tests used:
[1] = biological target: T1, Dihydropteridine reductase (Homo sapiens, UniProt P09417); test: Inhibitory activity against human liver Dihydropteridine reductase (DHPR); details: read-out: I50
T1 sequence (P09417 whole entry): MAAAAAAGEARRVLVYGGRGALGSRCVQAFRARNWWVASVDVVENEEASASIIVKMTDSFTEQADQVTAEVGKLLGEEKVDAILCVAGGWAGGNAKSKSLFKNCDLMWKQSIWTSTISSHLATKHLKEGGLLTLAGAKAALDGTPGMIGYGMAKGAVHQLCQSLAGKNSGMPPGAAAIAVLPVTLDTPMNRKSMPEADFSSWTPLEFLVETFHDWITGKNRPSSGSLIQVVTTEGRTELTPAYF
Procedure, shortened: (§1)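 DHPR from human liver (6 mU, 60 ng protein) or rat striatal synaptosomes (6.5 mU, 75 μg twice-washed P₂ protein), preincubated 10 min at 25 °C with at least six inhibitor concentrations. Residual activity measured with 50 μM qDMPH₂ and 50 μM NADH by decrease in NADH absorbance at 340 nm; I₅₀ = concentration giving 50% inhibition.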

[2] = biological target: T2, Dihydropteridine reductase (Rattus norvegicus, UniProt P11348); test: Inhibitory activity against rat striatal synaptosomes Dihydropteridine reductase (DHPR); assay type: subcellular, Brain; details: read-out: I50; procedure, shortened: as §1
T2 sequence (P11348 whole entry): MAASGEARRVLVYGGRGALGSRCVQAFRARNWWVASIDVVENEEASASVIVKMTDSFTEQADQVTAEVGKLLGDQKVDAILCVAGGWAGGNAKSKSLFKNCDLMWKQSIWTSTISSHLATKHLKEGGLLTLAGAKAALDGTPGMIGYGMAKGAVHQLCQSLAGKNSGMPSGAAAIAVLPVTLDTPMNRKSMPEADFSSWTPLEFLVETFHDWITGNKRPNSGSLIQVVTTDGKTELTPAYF

[3] = biological target: T1, Dihydropteridine reductase; test: Noncompetitive Iinhibitory activity against human liver DHPR enzyme
[4] = biological target: T2, Dihydropteridine reductase; test: Noncompetitive Inhibitory activity against rat striatal synaptosomal DHPR enzyme
[5] = biological target: T2, Dihydropteridine reductase; test: Inhibitory activity against rat striatal synaptosomes […] using 10 uM qBH2 and 50 uM NADH assays; assay type: subcellular, Brain; details: read-out: I50
Procedure, shortened: (§2)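 Human liver or rat striatal synaptosomal DHPR, preincubated 10 min at 25 °C with inhibitor. Activity then assayed using natural substrate (6R)-dihydrobiopterin (qBH₂) at 10 μM with 50 μM NADH, followed as NADH absorbance decrease at 340 nm, to give 50% inhibitory concentrations.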

[6] = biological target: T1, Dihydropteridine reductase; test: Inhibitory activity against human liver Dihydropteridine reductase enzyme using 10 uM qBH2 and 50 uM NADH assays; details: read-out: I50; procedure, shortened: as §2
[7] = biological target: T1, Dihydropteridine reductase; test: Inhibitory activity against human liver Dihydropteridine reductase using 10 uM qBH2 and 50 uM NADH assays; details: read-out: I50; procedure, shortened: as §2

Structure (SMILES) | IC50 [1] | IC50 [2] | further results
Clc1ccc(C2=CCNCC2)cc1 | 3400 µM | 4000 µM | 
C[n+]1ccc(-c2ccccc2)cc1 [listing 1 of 2 here] | 5600 µM | 3400 µM | 
Oc1ccc(C2=CCNCC2)cc1O | 3.6 µM | 1.9 µM | 
C=CC[n+]1ccc(-c2ccccc2)cc1 | 9400 µM | 7400 µM | 
COc1ccc(C2=CCN(C(C)=O)CC2)cc1OC | 1100 µM | 2300 µM | 
COc1cc(C2=CCNCC2)ccc1O | 7.2 µM |  | 
CC(=O)N1CCC(c2ccc(O)c(O)c2)CC1 | 5.2 µM | 3.1 µM | 
COc1cc(C2CCN(C(C)=O)CC2)ccc1O | 27 µM | 4.4 µM | 
Oc1ccc(C2=CCNCC2)cc1 | 5.9 µM | 3.4 µM | 
C[n+]1ccc(-c2ccccc2)cc1 [listing 2 of 2 here] | 10000 µM | 12000 µM | 
CN1CC=C(c2ccc(O)cc2)CC1 | 3 µM | 2.6 µM | Ki [3]: 2.8 µM
c1ccc(-c2ccncc2)cc1 | 2400 µM | 1900 µM | 
COc1cc(C2CCN(C)CC2)ccc1O | 19 µM | 20 µM | 
C[n+]1ccc(-c2ccc(O)c(O)c2)cc1 | 0.63 µM | 1.6 µM | Ki [4]: 1.9 µM
COc1ccc(-c2ccncc2)cc1OC | 5300 µM | 2000 µM | 
Oc1ccc(-c2ccncc2)cc1O | 0.38 µM | 0.28 µM | 
Oc1ccc(C2CCNCC2)cc1O | 44 µM | 38 µM | 
COc1cc(C2=CCN(C(C)=O)CC2)ccc1O | 5 µM | 91 µM | 
CN1CC=C(c2ccccc2)CC1 | 3000 µM | 4600 µM | IC50 [5]: 8400 µM; IC50 [6]: 7200 µM
CN1CCC(c2ccc(O)c(O)c2)CC1 | 42 µM | 60 µM | Ki [4]: 74 µM
COc1cc(C2=CCN(C)CC2)ccc1O | 9.3 µM | 5.8 µM | 
CN1CC=C(c2ccc(O)c(O)c2)CC1 | 3.4 µM | 2.5 µM | IC50 [7]: 1.4 µM; IC50 [5]: 1.2 µM; Ki [4]: 3.3 µM
CC(=O)N1CC=C(c2ccc(O)c(O)c2)CC1 | 0.28 µM | 0.25 µM | 
CN1CC=C(c2ccc(Cl)cc2)CC1 | 2700 µM | 6400 µM | 
C1=C(c2ccccc2)CCNC1 | 12000 µM | 6600 µM | 
CN1CCC(c2ccccc2)CC1 | 23000 µM | 12000 µM | 
